According to ChEMBL document CHEMBL4732105, “First orally bioavailable prodrug of proteolysis targeting chimera (PROTAC) degrades cyclin-dependent kinases 2/4/6 in vivo” (Eur J Med Chem, 2021):
The source made the active and inactive calls. The rule behind the calls is not given here.

Key:
[1] = tested on: A-375; test: Induction of cell cycle arrest in human A-375 cells assessed as accumulation at G0/G1 phase upto […] incubated for 48 hrs by propidium iodide staining based flow cytometry; type: functional
Method in brief: (§1)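 Tumor cells incubated 48 h in complete medium with compound or DMSO at various concentrations, stained with propidium iodide, and DNA content read by flow cytometry. G0/G1, S and G2/M fractions reported; mean ± SD, n = 3, Student's t-test.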

[2] = target: T1, Protein cereblon/Cyclin-dependent kinase 2 (Mus musculus) (UniProt P97377+Q8C7D2); test: Protac activity at CRBN/CDK2 in mouse B16F10 cells assessed as induction of CDK2 protein degradation after 12 hrs by Western blot analysis; type: cell-based; details: B16-F10, dose 62.5-1000 nM
Method in brief: (§2)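 B16F10 and A375 cells treated with DMSO or serial dilutions of compound for 12 h (concentration series), or for the indicated times (time course). CDK2, CDK4 and CDK6 protein levels determined by western blot.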

[3] = target: T2, Protein cereblon/Cyclin-dependent kinase 4 (Mus musculus) (UniProt P30285+Q8C7D2); test: Protac activity at CRBN/CDK4 in mouse B16F10 cells assessed as induction of CDK4 protein degradation after 12 hrs by Western blot analysis; type: cell-based; details: B16-F10, dose 62.5-1000 nM; method in brief: as §2
[4] = target: T3, Protein cereblon/Cyclin-dependent kinase 6 (Mus musculus) (UniProt Q8C7D2+Q64261); test: Protac activity at CRBN/CDK6 in mouse B16F10 cells assessed as induction of CDK6 protein degradation after 12 hrs by Western blot analysis; type: cell-based; details: B16-F10, dose 62.5-1000 nM; method in brief: as §2
[5] = target: T4, Protein cereblon/Cyclin-dependent kinase 6 (Homo sapiens) (UniProt Q00534+Q96SW2); test: Protac activity at CRBN/CDK6 in human A-375 cells assessed as induction of CDK6 protein degradation after 12 hrs by Western blot analysis; type: cell-based; details: dose 62.5-1000 nM; method in brief: as §2
[6] = target: T2, Protein cereblon/Cyclin-dependent kinase 4 (Mus musculus); test: Protac activity at CRBN/CDK4 in mouse B16F10 cells assessed as induction of CDK4 protein degradation at 500 nM by Western blot analysis; type: cell-based; details: B16-F10, time hrs <=12, TDE = time-dependent effect; method in brief: as §2
[7] = target: Protein cereblon/Cyclin-dependent kinase 2 (Homo sapiens) (UniProt P24941+Q96SW2); test: Protac activity at CRBN/CDK2 in human A-375 cells assessed as induction of CDK2 protein degradation at 1000 nM by Western blot analysis; type: cell-based; details: time hrs <=12, TDE = time-dependent effect; method in brief: as §2
[8] = target: T4, Protein cereblon/Cyclin-dependent kinase 6 (Homo sapiens); test: Protac activity at CRBN/CDK6 in human A-375 cells assessed as induction of CDK6 protein degradation at 1000 nM by Western blot analysis; type: cell-based; details: time hrs <=12, TDE = time-dependent effect; method in brief: as §2
[9] = target: T1, Protein cereblon/Cyclin-dependent kinase 2 (Mus musculus); test: Protac activity at CRBN/CDK2 in mouse B16F10 cells assessed as induction of CDK2 protein degradation at 100 nM for 6 hrs in presence of proteasome inhibitor MG132 by Western blot analysis; type: cell-based; details: B16-F10
Method in brief: (§3)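 B16F10 cells pre-treated 2 h with DMSO, pomalidomide (10 μM), MG132 (20 μM) or a parent CDK ligand, then exposed to 100 nM degrader for 6 h. CDK2/4/6 protein levels read by western blot.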

[10] = tested on: B16-F10; test: Induction of apoptosis in mouse B16F10 cells assessed as increase in cleaved caspase 3 level incubated for 48 hrs by Western blot analysis; type: functional, cell-based; details: dose nM <=1000, time 48.0 hrs
Method in brief: (§4)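 A375 and B16F10 cells incubated with compound for 48 h. Cleaved caspase-3, cleaved PARP, total P53, Bcl-2 and Bax measured by western blot.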

[11] = tested on: A-375; test: Induction of apoptosis in human A-375 cells assessed as increase in cleaved caspase 3 level incubated for 48 hrs by Western blot analysis; type: functional, cell-based; details: dose nM <=2000, time 48.0 hrs; method in brief: as §4
[12] = tested on: A-375; test: Induction of apoptosis in human A-375 cells assessed as increase in P-53 level upto 2000 nM incubated for 48 hrs by Western blot analysis; type: functional, cell-based; details: dose nM <=2000, time 48.0 hrs; method in brief: as §4
[13] = Cmax in Sprague-Dawley rat at 200 mg/kg, po; type: ADME, organism-based; parameters: route oral, dose 200 mg/kg; details: in vivo
Method in brief: (§5)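 Single oral dose of 200 mg/Kg to SD rats (n = 3). Prodrug and released active degrader quantified in plasma over 0–12 h; Cmax, Tmax and AUC0-12 derived by non-compartmental model.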

[14] = Cmax in Sprague-Dawley rat at 10 mg/kg, iv; type: ADME, organism-based; parameters: route intravenous, dose 10 mg/kg; details: in vivo
[15] = AUC (0 to 12 hrs) in Sprague-Dawley rat at 200 mg/kg, po; type: ADME, organism-based; parameters: time < 12 hr, route oral, dose 200 mg/kg; details: in vivo; method in brief: as §5
[16] = AUC (0 to 12 hrs) in Sprague-Dawley rat at 10 mg/kg, iv; type: ADME, organism-based; parameters: time < 12 hr, route intravenous, dose 10 mg/kg; details: in vivo
[17] = target: T2, Protein cereblon/Cyclin-dependent kinase 4 (Mus musculus); test: Protac activity at CRBN/CDK4 in mouse B16F10 cells assessed as induction of CDK4 protein degradation at 100 nM for 6 hrsin presence of Pomalidomide by Western blot analysis; type: cell-based; details: B16-F10, time 6.0 hrs; method in brief: as §3
[18] = target: T3, Protein cereblon/Cyclin-dependent kinase 6 (Mus musculus); test: Protac activity at CRBN/CDK6 in mouse B16F10 cells assessed as induction of CDK6 protein degradation at 100 nM for 6 hrsin presence of Ribociclib by Western blot analysis; type: cell-based; details: B16-F10, time 6.0 hrs
[19] = tested on: B16-F10; test: Induction of apoptosis in mouse B16F10 cells assessed as necrotic cells at 500 nM incubated for 48 hrs by Annexin V-FITC/PI staining based flow cytometry (reference value: 0.21%); type: functional
[20] = tested on: A-375; test: Induction of apoptosis in human A-375 cells assessed as viable cells at 250 nM incubated for 48 hrs by Annexin V-FITC/PI staining based flow cytometry (reference value: 93.3%); type: functional; details: read-out: Activity
[21] = tested on: A-375; test: Induction of apoptosis in human A-375 cells assessed as early apoptotic cells at 500 nM incubated for 48 hrs by Annexin V-FITC/PI staining based flow cytometry (reference value: 2.82%); type: functional
[22] = tested on: A-375; test: Induction of apoptosis in human A-375 cells assessed as late apoptotic cells at 500 nM incubated for 48 hrs by Annexin V-FITC/PI staining based flow cytometry (reference value: 3.28%); type: functional
[23] = tested on: A-375; test: Induction of apoptosis in human A-375 cells assessed as necrotic cells at 1000 nM incubated for 48 hrs by Annexin V-FITC/PI staining based flow cytometry (reference value: 0.602%); type: functional
[24] = tested on: B16-F10; test: Induction of cell cycle arrest in mouse B16-F10 cells assessed as accumulation at G1 phase at 100 uM incubated for 48 hrs by propidium iodide staining based flow cytometry (reference value: 52.59%); type: functional
[25] = tested on: B16-F10; test: Induction of cell cycle arrest in mouse B16-F10 cells assessed as accumulation at G2 phase at 50 uM incubated for 48 hrs by propidium iodide staining based flow cytometry (reference value: 18.22%); type: functional
[26] = tested on: A-375; test: Induction of cell cycle arrest in human A-375 cells assessed as accumulation at G1 phase at 500 uM incubated for 48 hrs by propidium iodide staining based flow cytometry (reference value: 58.26%); type: functional; method in brief: as §1
[27] = tested on: A-375; test: Induction of cell cycle arrest in human A-375 cells assessed as accumulation at G2 phase at 250 uM incubated for 48 hrs by propidium iodide staining based flow cytometry (reference value: 12.42%); type: functional; method in brief: as §1
[28] = tested on: A-375; test: Induction of cell cycle arrest in human A-375 cells assessed as accumulation at G2 phase at 500 uM incubated for 48 hrs by propidium iodide staining based flow cytometry (reference value: 12.42%); type: functional; method in brief: as §1
[29] = tested on: A-375; test: Induction of cell cycle arrest in human A-375 cells assessed as accumulation at G2 phase at 1000 uM incubated for 48 hrs by propidium iodide staining based flow cytometry (reference value: 12.42%); type: functional; method in brief: as §1

T2 sequence (P30285 whole entry, looked up): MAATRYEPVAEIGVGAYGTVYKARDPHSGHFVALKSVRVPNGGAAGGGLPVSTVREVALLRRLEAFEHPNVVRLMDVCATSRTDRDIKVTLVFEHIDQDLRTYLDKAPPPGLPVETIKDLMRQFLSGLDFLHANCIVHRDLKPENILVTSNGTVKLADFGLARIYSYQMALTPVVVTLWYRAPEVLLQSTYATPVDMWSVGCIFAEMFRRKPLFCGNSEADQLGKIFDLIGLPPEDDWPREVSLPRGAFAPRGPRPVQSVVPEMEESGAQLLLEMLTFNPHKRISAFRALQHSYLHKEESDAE
T2 sequence (Q8C7D2 whole entry, looked up): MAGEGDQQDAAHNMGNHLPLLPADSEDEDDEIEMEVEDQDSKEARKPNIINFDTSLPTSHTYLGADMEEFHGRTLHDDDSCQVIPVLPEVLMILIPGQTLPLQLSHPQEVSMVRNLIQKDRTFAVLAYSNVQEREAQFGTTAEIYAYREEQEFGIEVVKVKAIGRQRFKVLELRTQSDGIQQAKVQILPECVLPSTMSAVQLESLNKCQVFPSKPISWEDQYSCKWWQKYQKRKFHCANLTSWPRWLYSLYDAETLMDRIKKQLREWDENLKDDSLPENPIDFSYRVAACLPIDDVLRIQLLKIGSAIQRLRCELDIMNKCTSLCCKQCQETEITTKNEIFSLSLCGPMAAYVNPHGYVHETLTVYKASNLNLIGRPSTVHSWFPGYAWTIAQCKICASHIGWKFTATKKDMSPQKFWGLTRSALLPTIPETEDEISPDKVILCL
T3 sequence (Q64261 whole entry, looked up): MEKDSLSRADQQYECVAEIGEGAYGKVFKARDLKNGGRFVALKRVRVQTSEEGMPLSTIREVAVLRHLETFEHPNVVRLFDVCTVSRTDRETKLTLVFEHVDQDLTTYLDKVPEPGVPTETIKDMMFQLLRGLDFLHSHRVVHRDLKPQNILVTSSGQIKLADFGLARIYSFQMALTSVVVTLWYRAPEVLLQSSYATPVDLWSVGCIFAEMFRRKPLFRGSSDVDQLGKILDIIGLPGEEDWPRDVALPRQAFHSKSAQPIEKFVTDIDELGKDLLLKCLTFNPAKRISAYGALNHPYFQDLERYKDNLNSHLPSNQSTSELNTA
T3 sequence (Q8C7D2 whole entry, looked up): as the sequence (Q8C7D2 whole entry, looked up) above
T1 sequence (Q8C7D2 whole entry, looked up, other chains not shown): as the sequence (Q8C7D2 whole entry, looked up) above
T4 sequence (Q00534 whole entry, looked up): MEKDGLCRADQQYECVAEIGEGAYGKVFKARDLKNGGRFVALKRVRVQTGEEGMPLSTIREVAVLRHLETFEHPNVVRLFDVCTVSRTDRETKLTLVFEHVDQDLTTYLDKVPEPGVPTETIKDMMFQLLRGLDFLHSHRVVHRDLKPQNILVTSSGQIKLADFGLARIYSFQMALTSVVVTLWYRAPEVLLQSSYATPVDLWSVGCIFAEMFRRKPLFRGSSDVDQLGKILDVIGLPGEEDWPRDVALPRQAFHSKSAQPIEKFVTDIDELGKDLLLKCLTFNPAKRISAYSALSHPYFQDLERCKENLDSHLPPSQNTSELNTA
T4 sequence (Q96SW2 whole entry, looked up): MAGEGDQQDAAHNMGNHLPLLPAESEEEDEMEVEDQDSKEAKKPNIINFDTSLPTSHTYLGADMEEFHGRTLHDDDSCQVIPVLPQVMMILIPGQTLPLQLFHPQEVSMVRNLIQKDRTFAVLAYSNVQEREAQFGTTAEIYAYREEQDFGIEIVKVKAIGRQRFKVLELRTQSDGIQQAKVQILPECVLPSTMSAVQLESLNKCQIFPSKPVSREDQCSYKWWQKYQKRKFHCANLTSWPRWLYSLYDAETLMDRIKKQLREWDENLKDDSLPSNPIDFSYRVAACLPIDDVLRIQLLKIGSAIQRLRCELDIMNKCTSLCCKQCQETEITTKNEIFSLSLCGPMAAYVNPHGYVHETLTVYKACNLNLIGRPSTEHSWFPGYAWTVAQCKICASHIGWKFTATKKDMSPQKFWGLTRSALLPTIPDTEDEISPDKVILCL

Q: With CN(C)C(=O)c1cc2cnc(Nc3ccc(C(=O)NCCCCCCNc4cccc5c4C(=O)N(C4CCC(=O)NC4=O)C5=O)cc3)nc2n1C1CCCC1 (centres undefined) as the compound, how does the Activity [1] read?
A: Active

Q: And the Activity [2]?
A: Dose-dependent effect

Q: And the Activity [3]?
A: Dose-dependent effect

Q: And the Activity [4]?
A: Dose-dependent effect

Q: And the Activity [5]?
A: Dose-dependent effect

Q: And the Activity [6]?
A: Tde

Q: And the Activity [7]?
A: Tde

Q: And the Activity [8]?
A: Tde

Q: What about the Activity [9] of the same compound?
A: inactive

Q: What about the Activity [10] of the same compound?
A: Dose-dependent effect

Q: And the Activity [11]?
A: Dose-dependent effect

Q: And the Activity [12]?
A: Active

Q: And the Cmax [13]?
A: 692 µg/mL

Q: And the Cmax [14]?
A: 59.9 µg/mL

Q: What about the AUC [15] of the same compound?
A: 823 µg·h/mL

Q: And the AUC [16]?
A: 161 µg·h/mL

Q: What about the Activity [17] of the same compound?
A: inactive

Q: What about the Activity [18] of the same compound?
A: inactive

Q: What about the Activity [19] of the same compound?
A: 0.081%

Q: What about the viability at 0.25 µM [20] of the same compound?
A: 90.5%

Q: And the Activity [21]?
A: 9.59%

Q: What about the Activity [22] of the same compound?
A: 5.1%

Q: And the Activity [23]?
A: 0.273%

Q: And the Activity [24]?
A: 52.42%

Q: And the Activity [25]?
A: 22.66%

Q: What about the Activity [26] of the same compound?
A: 73.45%

Q: And the Activity [27]?
A: 9.57%

Q: What about the Activity [28] of the same compound?
A: 13.67%

Q: What about the Activity [29] of the same compound?
A: 16.68%
